Columns and labels:
[1] = Tmax in Sprague-Dawley rat at 25 mg/kg, po; assay type: ADME, organism-based; design: dose 25 mg/kg, route oral; conditions: in vivo
[2] = Clearance in BALB/c mouse at 5 mg/kg, iv; assay type: ADME, organism-based; design: dose 5 mg/kg, route intravenous; conditions: in vivo
Outline: (§1)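 Male BALB/c mice (~25 g); fasted overnight for single p.o. dosing, not fasted for i.v. or i.p. dosing. Composite blood sampling, n=3 per time point: 5, 15, 30 min, 1, 3, 6, 24, 48 hr after i.v. dose; 0.5, 1, 3, 5, 8, 24, 30, 48 hr after p.o. or i.p. dose. Heparinized plasma, both parent and N-oxide measured by LC/MS/MS (MRM 494.2/98.1 and 510.2/98.1); non-compartmental analysis, AUC by linear trapezoidal rule.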

[3] = Cmax in BALB/c mouse at 25 mg/kg, po; assay type: ADME, organism-based; design: dose 25 mg/kg, route oral; conditions: in vivo; outline: as §1
[4] = AUC (0 to infinity) in BALB/c mouse at 5 mg/kg, iv; assay type: ADME, organism-based; design: time infinity, dose 5 mg/kg, route intravenous; conditions: plasma; outline: as §1
[5] = Cmax in Beagle dog at 25 mg/kg, po; assay type: ADME, organism-based, Canis lupus familiaris; design: dose 25 mg/kg, route oral; conditions: in vivo
[6] = Half life in Sprague-Dawley rat at 5 mg/kg, iv; assay type: ADME, organism-based; design: dose 5 mg/kg, route intravenous; conditions: in vivo
[7] = Clearance in Sprague-Dawley rat at 5 mg/kg, iv; assay type: ADME, organism-based; design: dose 5 mg/kg, route intravenous; conditions: in vivo
[8] = AUC (0 to infinity) in BALB/c mouse at 25 mg/kg, po; assay type: ADME, organism-based; design: time infinity, dose 25 mg/kg, route oral; conditions: plasma; outline: as §1
[9] = AUC (0 to infinity) in Sprague-Dawley rat at 30 mg/kg, po; assay type: ADME, organism-based; design: time infinity, dose 30 mg/kg, route oral; conditions: plasma
[10] = AUC (0 to infinity) in Sprague-Dawley rat at 25 mg/kg, po; assay type: ADME, organism-based; design: time infinity, dose 25 mg/kg, route oral; conditions: plasma
[11] = AUC (0 to infinity) in BALB/c mouse at 40 mg/kg, po; assay type: ADME, organism-based; design: time infinity, dose 40 mg/kg, route oral; conditions: plasma; outline: as §1
[12] = AUC (0 to last) in Beagle dog at 25 mg/kg, po; assay type: ADME, organism-based, Canis lupus familiaris; design: dose 25 mg/kg, route oral, time 0 - last; conditions: plasma
[13] = Half life in Beagle dog at 5 mg/kg, iv; assay type: ADME, organism-based, Canis lupus familiaris; design: dose 5 mg/kg, route intravenous; conditions: in vivo
[14] = Volume of distribution in BALB/c mouse at 5 mg/kg, iv; assay type: ADME, organism-based; design: dose 5 mg/kg, route intravenous; conditions: in vivo
[15] = Bioavailability in Sprague-Dawley rat at 25 mg/kg, po; assay type: ADME, organism-based; conditions: in vivo
[16] = Bioavailability in Beagle dog at 25 mg/kg, po; assay type: ADME, organism-based, Canis lupus familiaris; conditions: in vivo
[17] = AUC (0 to infinity) in Sprague-Dawley rat at 5 mg/kg, iv; assay type: ADME, organism-based; design: time infinity, dose 5 mg/kg, route intravenous; conditions: plasma
[18] = AUC (0 to infinity) in Beagle dog at 25 mg/kg, po; assay type: ADME, organism-based, Canis lupus familiaris; design: time infinity, dose 25 mg/kg, route oral; conditions: plasma
[19] = AUC (0 to last) in Sprague-Dawley rat at 25 mg/kg, po; assay type: ADME, organism-based; design: time 0 - last, dose 25 mg/kg, route oral; conditions: plasma
[20] = Drug level in Beagle dog plasma at 5 mg/kg, iv; assay type: ADME, organism-based, Canis lupus familiaris; design: dose 5 mg/kg, route intravenous
[21] = Clearance in Beagle dog at 5 mg/kg, iv; assay type: ADME, organism-based, Canis lupus familiaris; design: dose 5 mg/kg, route intravenous; conditions: in vivo
[22] = Half life in BALB/c mouse at 5 mg/kg, iv; assay type: ADME, organism-based; design: dose 5 mg/kg, route intravenous; conditions: in vivo; outline: as §1
[23] = AUC (0 to last) in BALB/c mouse at 25 mg/kg, po; assay type: ADME, organism-based; design: time 0 - last, dose 25 mg/kg, route oral; conditions: plasma; outline: as §1
[24] = Volume of distribution in Sprague-Dawley rat at 5 mg/kg, iv; assay type: ADME, organism-based; design: dose 5 mg/kg, route intravenous; conditions: in vivo
[25] = Drug level in BALB/c mouse plasma at 5 mg/kg, iv; assay type: ADME, organism-based; design: dose 5 mg/kg, route intravenous; outline: as §1
[26] = test system: Canis familiaris; test: Bioavailability in Beagle dog assessed as AUC of ([7-(2,6-Dichloro-phenyl)-5-methyl-benzo[1,2,4]triazin-3-yl]-{4-[2-(1-pyrrolidin-1-yl-ethoxy)-phenyl]-amine) at 25 mg/kg, po; assay type: ADME, organism-based, Canis lupus familiaris; conditions: in vivo
[27] = Volume of distribution in Beagle dog at 5 mg/kg, iv; assay type: ADME, organism-based, Canis lupus familiaris; design: dose 5 mg/kg, route intravenous; conditions: in vivo
[28] = AUC (0 to infinity) in Beagle dog at 5 mg/kg, iv; assay type: ADME, organism-based, Canis lupus familiaris; design: time infinity, dose 5 mg/kg, route intravenous; conditions: plasma
[29] = Drug level in Sprague-Dawley rat plasma at 5 mg/kg, iv; assay type: ADME, organism-based; design: dose 5 mg/kg, route intravenous

For Cc1cc(-c2c(Cl)cccc2Cl)cc2nnc(Nc3ccc(OCCN4CCCC4)cc3)nc12, the Tmax [1] was 8 h, the clearance [2] was 20.1 mL/min/kg and the Cmax [3] was 618 ng/mL. It also gave an AUC(0-inf) [4] of 4140 ng·h/mL, a Cmax [5] of 102 ng/mL and a half-life [6] of 8.9 h. It also gave a clearance [7] of 12.7 mL/min/kg, an AUC(0-inf) [8] of 15300 ng·h/mL and an AUC(0-inf) [9] of 8120 ng·h/mL. The AUC(0-inf) [10] was 8010 ng·h/mL, the AUC(0-inf) [11] was 35100 ng·h/mL and the AUC(0-t) [12] was 2540 ng·h/mL. The half-life [13] was 15.1 h, the Vd [14] was 9.4 L/kg and the bioavailability [15] was 23%. The bioavailability [16] was 10.7%, the AUC(0-inf) [17] was 7030 ng·h/mL and the AUC(0-inf) [18] was 3110 ng·h/mL. It also gave an AUC(0-t) [19] of 7980 ng·h/mL, a C0 [20] of 1660 ng/mL and a clearance [21] of 14.5 mL/min/kg. It also gave a half-life [22] of 5.4 h, an AUC(0-t) [23] of 15000 ng·h/mL and a Vd [24] of 9.4 L/kg. The C0 [25] was 873 ng/mL, the AUC [26] was 6470 ng·h/mL and the Vd [27] was 18.7 L/kg. It also gave an AUC(0-inf) [28] of 5800 ng·h/mL and a C0 [29] of 1650 ng/mL.
